{
  "source": "paper PMC6247064",
  "about": "(Cancer Science, 2018)",
  "key": {"[1]": {"assay": "Phase 1 study: noncompartmental plasma pharmacokinetics", "format": "in vivo, human", "conditions": "for C av,72 (average plasma concentration over 72 h): geometric mean (CV%)", "method_in_brief": "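The test compound was given as a 1-h IV infusion at 80 or 105 mg/m2 every 14 days. Plasma levels were measured by validated LC/MS/MS and analysed noncompartmentally. C av,72 is the mean plasma concentration over 72 h after infusion. Accumulation ratio is cycle 2 day 1 AUC(0-24) divided by cycle 1 day 1 AUC(0-24). Values are geometric means.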"}, "advanced solid tumors [2]": {"tested_on": "advanced solid tumors", "assay": "Phase 1 study: antitumor activity by RECIST version 1.1", "format": "in vivo, human", "method_in_brief": "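Adults with advanced solid tumors received the test compound at 80 or 105 mg/m2 by IV infusion on day 1 of each 14-day cycle. Tumors were measured by CT or MRI and scored with RECIST 1.1. Best overall response was the best response recorded from the start of treatment until disease progression. Patients counted if they had baseline and post-baseline tumor measurements.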"}, "advanced solid tumors [3]": {"tested_on": "advanced solid tumors", "conditions": "cited from earlier work"}},
  "note": "Values joined by “and” are separate entries in the source; they are usually repeats but may differ in a detail not shown here. Identical values can stand only once. Like-named read-outs stand apart in the source and are kept apart here.",
  "data": [
    {"smiles": "COc1cccc(OCCCN)c1-c1cc(Nc2cnc(C#N)cn2)n[nH]1", "note": "[Prexasertib]", "values": [
      {"measurement": "C av,72 (average plasma concentration over 72 h)", "setting": "[1]; 80 mg/m^2 1-h IV infusion, Cycle 1, day 1, N 6", "result": "23.1 (22) ng/mL"},
      {"measurement": "C av,72 (average plasma concentration over 72 h)", "setting": "[1]; 80 mg/m^2 1-h IV infusion, Cycle 2, day 1, N 4", "result": "24.8 (16) ng/mL"},
      {"measurement": "C av,72 (average plasma concentration over 72 h)", "setting": "[1]; 105 mg/m^2 1-h IV infusion, Cycle 1, day 1, N 6", "result": "30.0 (13) ng/mL"},
      {"measurement": "C av,72 (average plasma concentration over 72 h)", "setting": "[1]; 105 mg/m^2 1-h IV infusion, Cycle 2, day 1, N 3", "result": "31.5 (22) ng/mL"},
      {"measurement": "Intercycle accumulation between cycle 1 and cycle 2", "setting": "[1]; both treatment groups", "result": "no intercycle accumulation"},
      {"measurement": "Maximum tumor shrinkage from baseline, individual patients with esophageal SCC", "setting": "advanced solid tumors [2]; 80 mg/m^2, two patients with BOR of stable disease", "result": "20% and 13%"},
      {"measurement": "BOR progressive disease", "setting": "advanced solid tumors [2]; 80 mg/m^2 group, 2 of 6 patients", "result": 33.3, "unit": "%"},
      {"measurement": "BOR stable disease", "setting": "advanced solid tumors [2]; 80 mg/m^2 group, 4 of 6 patients", "result": 66.7, "unit": "%"},
      {"measurement": "BOR progressive disease", "setting": "advanced solid tumors [2]; 105 mg/m^2 group, 1 of 5 evaluable patients", "result": 20.0, "unit": "%"},
      {"measurement": "BOR stable disease", "setting": "advanced solid tumors [2]; 105 mg/m^2 group, 4 of 5 evaluable patients", "result": 80.0, "unit": "%"},
      {"measurement": "Complete response or partial response", "setting": "advanced solid tumors [2]; all patients", "result": "No patients in the study had a complete response or partial response"},
      {"measurement": "Best overall response of stable disease", "setting": "advanced solid tumors [2]; patients with baseline and post-baseline tumor measurements, both doses", "result": "8 of 11"},
      {"measurement": "Best overall response of stable disease", "setting": "advanced solid tumors [3]; US phase 1, 15 of 45 patients", "result": 33, "unit": "%"},
      {"measurement": "Partial response", "setting": "advanced solid tumors [3]; US phase 1, 45 patients, Two patients (SCC of the anus, SCC of the head and neck)", "result": 4, "unit": "%"},
      {"measurement": "Recommended prexasertib dose", "setting": "advanced solid tumors [3]; US phase 1, administered once every 14 days", "result": 105, "unit": "mg/m^2"},
      {"measurement": "Patients with tumor shrinkage", "setting": "advanced solid tumors [3]; phase 1 trial in non-Japanese patients", "result": "10 of 34"}
    ]}
  ]
}
